Calls of active or inactive are those of the source. No cut-off for these calls is given here.
Experiments:
[1] = Agonist activity at human alpha7 nAChR/mouse 5HT3 chimeric receptor expressed in SH-EP1 cells assessed as increase in intracellular calcium level relative to 100 uM nicotine; type: functional
Procedure, shortened: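 α7-5HT3 chimera stably in SH-EP1 cells grown to confluence; loaded with Calcium Green 1 AM (2 μM final) 60 min at 37 °C. Compound added directly; calcium rise read by FLIPR (excitation 488 nm, emission >525 nm).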

CHO = assay: Toxicity in CHO cells assessed as induction of DNA fragments by in vitro micronucleus assay; type: cell-based, Cricetulus griseus; conditions: chinese hamster
[2] = biological target: T1, 5-hydroxytryptamine receptor 3A (Mus musculus, UniProt P23979); assay: Displacement of [3H]LY278584 from mouse 5HT3 receptor expressed in HEK293 cells; type: cell-based
T1 sequence (P23979 whole entry): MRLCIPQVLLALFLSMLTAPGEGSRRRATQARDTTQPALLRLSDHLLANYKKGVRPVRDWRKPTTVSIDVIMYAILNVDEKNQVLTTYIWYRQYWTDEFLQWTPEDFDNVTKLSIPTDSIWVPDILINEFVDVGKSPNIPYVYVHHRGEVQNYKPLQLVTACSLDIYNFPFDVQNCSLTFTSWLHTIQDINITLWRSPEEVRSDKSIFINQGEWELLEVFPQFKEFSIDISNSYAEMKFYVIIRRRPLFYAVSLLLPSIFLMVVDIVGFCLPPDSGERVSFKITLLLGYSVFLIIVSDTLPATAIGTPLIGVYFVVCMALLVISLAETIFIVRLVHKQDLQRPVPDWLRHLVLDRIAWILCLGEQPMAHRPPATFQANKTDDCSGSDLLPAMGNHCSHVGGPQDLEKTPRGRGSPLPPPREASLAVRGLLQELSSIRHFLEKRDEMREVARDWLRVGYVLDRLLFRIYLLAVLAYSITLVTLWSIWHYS
Procedure, shortened: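 Mouse 5-HT3A in HEK293 cell homogenate, 20 mM Tris-HCl pH 7.4 with 154 mM NaCl. [3H]LY278584 1 nM final; nonspecific binding with 10 μM ICS205-930; 60 min at 37 °C, then filtration onto PEI-soaked GF/B. Ki by Cheng-Prusoff; mean of three six-point curves in triplicate in one assay; tropisetron standard.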

[3] = Half life in human liver microsomes; type: ADME, Microsome
Procedure, shortened: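 Stability in human liver microsomes.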

Rattus norvegicus [4] = assay: Cognitive enhancement in Sprague-Dawley rat assessed as reversal of amphetamine-induced auditory sensory gating deficit at 0.3 mg/kg, sc; type: functional, organism-based; set-up: dose 0.3 mg/kg
Procedure, shortened: (§1)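 Male Sprague-Dawley rats (250-300 g) under chloral hydrate (400 mg/kg ip), femoral vein cannulated. CA3 hippocampal field potential recorded; auditory-evoked responses averaged over 50 stimulus pairs at 10 s interstimulus interval. Gating disrupted by d-amphetamine 1 mg/kg iv; compound sc. Read-out is reversal of the amphetamine deficit; PBS vehicle; two-tailed paired t-test.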

[5] = biological target: Muscarinic acetylcholine receptor M3 (Homo sapiens, UniProt P20309); assay: Inhibition of muscarinic M3 receptor
Sequence of Muscarinic acetylcholine receptor M3 (P20309 whole entry): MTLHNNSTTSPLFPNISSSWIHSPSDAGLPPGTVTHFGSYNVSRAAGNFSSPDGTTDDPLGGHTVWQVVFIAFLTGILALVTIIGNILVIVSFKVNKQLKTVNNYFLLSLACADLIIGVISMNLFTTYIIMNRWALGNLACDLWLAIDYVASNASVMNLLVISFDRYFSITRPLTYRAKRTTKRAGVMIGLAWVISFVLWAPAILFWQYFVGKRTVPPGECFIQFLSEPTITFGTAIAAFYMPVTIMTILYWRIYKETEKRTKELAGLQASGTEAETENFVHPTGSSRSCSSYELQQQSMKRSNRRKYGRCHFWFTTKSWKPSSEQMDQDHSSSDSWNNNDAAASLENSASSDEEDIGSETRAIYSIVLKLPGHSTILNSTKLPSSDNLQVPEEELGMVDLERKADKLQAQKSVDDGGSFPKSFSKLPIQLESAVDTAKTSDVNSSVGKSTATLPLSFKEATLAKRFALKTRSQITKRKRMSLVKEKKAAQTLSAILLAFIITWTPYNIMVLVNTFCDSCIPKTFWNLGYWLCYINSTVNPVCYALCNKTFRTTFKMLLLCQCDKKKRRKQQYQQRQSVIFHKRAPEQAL

[6] = Permeability from apical to basolateral side in dog MDCK cells at 2 uM; type: ADME, cell-based, Canis lupus familiaris; conditions: read-out: permeability
Procedure, shortened: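 MS quantification of apical-to-basolateral transfer of compound at 2 μM across contiguous MDCK cell monolayers.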

[7] = biological target: Neuronal acetylcholine receptor subunit alpha-7 (Rattus norvegicus, UniProt Q05941); assay: Displacement of [125I]BTX from rat alpha7 nicotinic acetylcholine receptor expressed in GH4C1 cells; type: cell-based, GH4-C1
Sequence of Neuronal acetylcholine receptor subunit alpha-7 (Q05941 whole entry): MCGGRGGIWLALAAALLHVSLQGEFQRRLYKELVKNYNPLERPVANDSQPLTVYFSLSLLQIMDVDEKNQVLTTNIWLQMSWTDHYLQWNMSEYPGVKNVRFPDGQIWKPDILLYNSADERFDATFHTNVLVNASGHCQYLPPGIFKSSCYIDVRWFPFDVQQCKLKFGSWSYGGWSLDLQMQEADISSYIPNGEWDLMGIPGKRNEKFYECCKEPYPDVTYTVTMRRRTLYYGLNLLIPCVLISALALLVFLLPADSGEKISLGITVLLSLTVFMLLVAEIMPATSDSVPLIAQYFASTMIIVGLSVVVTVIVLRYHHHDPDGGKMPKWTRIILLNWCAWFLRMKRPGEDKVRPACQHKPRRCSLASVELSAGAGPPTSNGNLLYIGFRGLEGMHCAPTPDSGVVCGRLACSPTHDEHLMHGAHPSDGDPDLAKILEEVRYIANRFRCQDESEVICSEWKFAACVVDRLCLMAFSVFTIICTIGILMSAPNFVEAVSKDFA
Procedure, shortened: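 GH4C1 membranes (20 mM HEPES, 118 mM NaCl, 4.5 mM KCl, 2.5 mM CaCl2, 1.2 mM MgSO4, pH 7.5) incubated 2 h at 37 °C with [125I]α-bungarotoxin 0.4 nM final. Nonspecific binding with 1 μM methyllycaconitine; filtration onto PEI-treated GF/B filters. Ki = IC50/(1+[L]/KD); six-point curves in triplicate; geometric mean with 95% CI.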

Rattus norvegicus [8] = assay: Cognitive enhancement in sc dosed Sprague-Dawley rat assessed as reversal of amphetamine-induced auditory sensory gating deficits; type: functional; conditions: read-out: MED; procedure, shortened: as §1
Plasma = assay: Fraction unbound in rat plasma; type: ADME, cell-free
Rattus norvegicus [9] = assay: Free plasma concentration in Sprague-Dawley rat auditory sensory gating deficit model at 0.3 mg/kg, sc after 40 mins; type: functional; conditions: route subcutaneous
Procedure, shortened: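 Rats given 0.3 mg/kg sc; free plasma concentration measured about 40 min after dosing.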

[10] = Lipophilicity, log D at pH 7.4; type: physicochemical; conditions: buffer
[11] = biological target: T2, Muscarinic acetylcholine receptor M5 (Homo sapiens, UniProt P08912); assay: Inhibition of muscarinic M5 receptor
T2 sequence (P08912 whole entry): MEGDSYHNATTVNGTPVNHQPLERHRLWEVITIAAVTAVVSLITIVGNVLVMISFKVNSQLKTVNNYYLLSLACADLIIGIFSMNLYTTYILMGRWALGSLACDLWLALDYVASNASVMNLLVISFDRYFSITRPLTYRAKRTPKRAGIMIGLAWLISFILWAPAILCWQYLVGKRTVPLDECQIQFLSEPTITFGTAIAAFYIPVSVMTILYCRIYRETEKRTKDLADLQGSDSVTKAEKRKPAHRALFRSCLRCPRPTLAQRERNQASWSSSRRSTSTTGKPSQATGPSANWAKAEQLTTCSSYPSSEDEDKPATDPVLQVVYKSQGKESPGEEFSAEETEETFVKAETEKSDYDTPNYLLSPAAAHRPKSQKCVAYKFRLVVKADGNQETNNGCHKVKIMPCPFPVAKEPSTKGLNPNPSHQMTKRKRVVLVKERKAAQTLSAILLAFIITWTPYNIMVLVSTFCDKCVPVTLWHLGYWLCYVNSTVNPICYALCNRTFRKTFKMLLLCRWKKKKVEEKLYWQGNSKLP

Rattus norvegicus [12] = assay: Cognitive enhancement in Sprague-Dawley rat assessed as reversal of amphetamine-induced auditory sensory gating deficit at 0.03 mg/kg, sc; type: functional, organism-based; set-up: dose 0.03 mg/kg; procedure, shortened: as §1
[13] = biological target: Neuronal acetylcholine receptor; alpha3/beta4 (Homo sapiens, UniProt P30926+P32297); assay: Displacement of [3H]epibatidine from alpha3beta4 nAChR expressed in IMR32 cells; type: cell-based, IMR-32
Sequence of Neuronal acetylcholine receptor; alpha3/beta4 (P30926 whole entry): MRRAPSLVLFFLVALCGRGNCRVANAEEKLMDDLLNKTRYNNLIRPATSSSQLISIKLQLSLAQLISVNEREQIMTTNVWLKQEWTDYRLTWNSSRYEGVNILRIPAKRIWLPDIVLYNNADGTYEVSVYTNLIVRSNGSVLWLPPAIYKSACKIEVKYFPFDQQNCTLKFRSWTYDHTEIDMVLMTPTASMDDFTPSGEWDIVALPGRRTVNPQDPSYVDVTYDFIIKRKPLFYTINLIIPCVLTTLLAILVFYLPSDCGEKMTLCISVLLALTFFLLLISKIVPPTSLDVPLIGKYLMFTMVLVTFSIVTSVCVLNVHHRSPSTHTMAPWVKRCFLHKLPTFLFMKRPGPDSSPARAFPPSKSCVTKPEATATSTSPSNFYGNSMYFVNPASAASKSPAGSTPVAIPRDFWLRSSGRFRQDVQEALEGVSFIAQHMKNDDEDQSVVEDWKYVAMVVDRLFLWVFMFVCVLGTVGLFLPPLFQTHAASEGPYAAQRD
Sequence of Neuronal acetylcholine receptor; alpha3/beta4 (P32297 whole entry): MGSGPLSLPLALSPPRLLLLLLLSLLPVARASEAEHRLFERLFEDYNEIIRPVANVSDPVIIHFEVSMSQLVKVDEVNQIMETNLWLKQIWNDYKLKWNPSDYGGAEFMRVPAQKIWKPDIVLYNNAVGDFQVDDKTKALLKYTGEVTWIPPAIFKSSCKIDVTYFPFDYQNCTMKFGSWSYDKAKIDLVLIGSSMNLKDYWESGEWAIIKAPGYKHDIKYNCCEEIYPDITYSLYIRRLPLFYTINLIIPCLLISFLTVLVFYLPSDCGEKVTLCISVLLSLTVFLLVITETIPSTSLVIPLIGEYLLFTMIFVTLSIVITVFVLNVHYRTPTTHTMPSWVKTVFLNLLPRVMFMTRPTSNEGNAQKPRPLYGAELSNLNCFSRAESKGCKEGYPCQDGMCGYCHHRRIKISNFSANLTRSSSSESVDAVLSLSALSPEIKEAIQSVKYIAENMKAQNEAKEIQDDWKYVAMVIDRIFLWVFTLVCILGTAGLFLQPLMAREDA
Procedure, shortened: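 Alpha3β4 binding in IMR32 cells with [3H]epibatidine radioligand. Six-point concentration-response curve run in triplicate and averaged.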

[14] = biological target: T3, Muscarinic acetylcholine receptor M4 (Homo sapiens, UniProt P08173); assay: Inhibition of muscarinic M4 receptor
T3 sequence (P08173 whole entry): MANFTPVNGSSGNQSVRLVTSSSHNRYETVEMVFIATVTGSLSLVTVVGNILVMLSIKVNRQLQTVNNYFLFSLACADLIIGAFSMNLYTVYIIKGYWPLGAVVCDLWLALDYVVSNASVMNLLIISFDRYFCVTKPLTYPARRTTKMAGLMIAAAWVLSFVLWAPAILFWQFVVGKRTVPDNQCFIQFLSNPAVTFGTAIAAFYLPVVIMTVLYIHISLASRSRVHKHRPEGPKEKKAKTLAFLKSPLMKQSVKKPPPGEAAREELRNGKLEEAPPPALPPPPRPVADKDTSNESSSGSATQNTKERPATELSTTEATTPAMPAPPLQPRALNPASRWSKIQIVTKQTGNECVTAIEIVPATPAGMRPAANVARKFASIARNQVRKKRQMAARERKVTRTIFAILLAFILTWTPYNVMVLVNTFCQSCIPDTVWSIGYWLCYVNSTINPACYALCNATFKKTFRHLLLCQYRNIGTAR

Cc1ccc2oc(N3CCN4CCC3CC4)nc2n1
Efficacy [1]: 46% | Activity (CHO): Non-toxic | Ki [2]: 0.269 µM | half-life [3]: > 2 h | Activity (Rattus norvegicus [4]): Active | Ki [5]: 8.3 µM | Papp A→B at 2 µM [6]: 18 ×10⁻⁶ cm/s | Ki [7]: 0.0135 µM | minimal effective dose (Rattus norvegicus [8]): 0.3 mg/kg | Fu (Plasma): 0.78% | Cp(f) (Rattus norvegicus [9]): 326 nM | logD [10]: 0.36 | Ki [11]: 5.2 µM | Activity (Rattus norvegicus [12]): Active | Ki [13]: 5.37 µM | Ki [14]: 3 µM

Source: ChEMBL document CHEMBL1159071, “Discovery of 4-(5-methyloxazolo[4,5-b]pyridin-2-yl)-1,4-diazabicyclo[3.2.2]nonane (CP-810,123), a novel alpha 7 nicotinic acetylcholine receptor agonist for the treatment of cognitive disorders in schizophrenia: synthesis, SAR development, and in vivo efficacy in cognition models” (J Med Chem, 2010)
